According to ChEMBL document CHEMBL1129428 (J Med Chem, 1996):

How the values were obtained:
[1] = Partition coefficient (logP); assay type: physicochemical; conditions: octanol/water
How it was run: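 Partition between 1-octanol and buffer at pH 7.4, with solutions prepared in 1-octanol before buffer is added. Quantified by UV, using λmax and ε values measured in 1-octanol.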

Mus musculus [2] = test: Anticonvulsant activity after intraperitoneal injection into mice by using MES screen test after 0.5 hr; assay type: functional
Mus musculus [3] = test: Anticonvulsant activity after intraperitoneal injection into mice measured in a maximal electroshock scree (MES) screen; assay type: functional
Mus musculus [4] = test: Anticonvulsant activity after intraperitoneal injection into mice by using scPTZ screen after 0.5 hr; assay type: functional
Mus musculus [5] = test: Anticonvulsant activity after intraperitoneal injection into mice by using scPTZ screen test after 4 hr; assay type: functional
Mus musculus [6] = test: Toxicity after intraperitoneal injection into mice by using toxicity screen test after 0.5 hr; assay type: organism-based; conditions: in vivo, ip
How it was run: (§1)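 Mice injected intraperitoneally at 30, 100 and 300 mg/kg and examined 0.5 and 4 h afterwards. Each entry is the minimum dose giving activity (MES protection, scPTZ protection, or rotorod failure for neurotoxicity) in half or more of the mice. Activity is called absent if nothing occurs at 300 mg/kg.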

Mus musculus [7] = test: Compound was tested for toxicity after intraperitoneal injection into mice by using toxicity screen test after 4 hr; assay type: organism-based; conditions: in vivo, ip; how it was run: as §1
Rattus norvegicus [8] = test: Compound was tested for anticonvulsant activity after Oral Administration into Rats by using MES screen test after 4h,dose 12.5 mg/kg; number of rats out of four which were protected; assay type: functional
How it was run: (§2)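 Rats received the compound orally. […] Rats were tested in the MES screen at 0.25, 0.5, 1, 2 and 4 h. Each value is the number of rats protected out of 4. The test followed NINDS procedures.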

Rattus norvegicus [9] = test: Compound was tested for anticonvulsant activity after Oral Administration into Rats by using MES screen test after 0.25h,dose 12.5 mg/kg; number of rats out of four which were protected; assay type: functional; how it was run: as §2
Rattus norvegicus [10] = test: Anticonvulsant activity after oral administration into rats; assay type: functional; set-up: concentration or dose not given beside the values
Rattus norvegicus [11] = test: Compound was tested for anticonvulsant activity after Oral Administration into Rats by using MES screen test after 1h,dose 12.5 mg/kg; number of rats out of four which were protected; assay type: functional; how it was run: as §2
Rattus norvegicus [12] = test: Compound was tested for anticonvulsant activity after Oral Administration into rat by using MES screen test after 0.5 hr; assay type: functional
How it was run: (§3)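 Rats dosed orally, typically at 50 mg/kg first, then mostly 12.5 mg/kg (some compounds at 30 mg/kg), and tested by maximal electroshock. Four rats per compound, scored at 0.25, 0.5, 1, 2 and 4 h as the number of rats protected out of 4.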

[13] = Compound was tested for toxicity after oral administration in rat by using neurotoxicity screen test after 2 hr; assay type: organism-based; conditions: in vivo
How it was run: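 Rat neurotoxicity after oral dosing, observed at 0.25, 0.5, 1, 2, 4, 6, 8 and 24 h (8 h omitted for one compound).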

[14] = Protection index = TD50/ED50 (MES); assay type: ADME, organism-based; conditions: rat, in vivo; read-out: PI
Rattus norvegicus [15] = test: Compound was tested for anticonvulsant activity after Oral Administration into Rats by using MES screen test after 2h,dose 12.5 mg/kg; number of rats out of four which were protected; assay type: functional; how it was run: as §2
Rattus norvegicus [16] = test: Compound was tested for anticonvulsant activity after Oral Administration into Rats by using MES screen test after 4h,dose 50 mg/kg; number of rats out of four which were protected; assay type: functional; how it was run: as §2
Rattus norvegicus [17] = test: Compound was tested for anticonvulsant activity after Oral Administration into Rats by using MES screen test after 2h,dose 50 mg/kg; number of rats out of four which were protected; assay type: functional; how it was run: as §2
Rattus norvegicus [18] = test: Compound was tested for anticonvulsant activity after Oral Administration into Rats by using MES screen test after 0.25h,dose 50 mg/kg; No activity was demonstarted; assay type: functional, organism-based; set-up: dose 50 mg/kg; how it was run: as §2
Rattus norvegicus [19] = test: Compound was tested for anticonvulsant activity after Oral Administration into Rats by using MES screen test after 0.5h,dose 50 mg/kg; No activity was demonstarted; assay type: functional, organism-based; set-up: dose 50 mg/kg; how it was run: as §2
Rattus norvegicus [20] = test: Compound was tested for anticonvulsant activity after Oral Administration into Rats by using MES screen test after 1h,dose 50 mg/kg; No activity was demonstarted; assay type: functional, organism-based; set-up: dose 50 mg/kg; how it was run: as §2
Rattus norvegicus [21] = test: Compound was tested for anticonvulsant activity after Oral Administration into Rats by using MES screen test after 4h,dose 30 mg/kg; No activity was demonstarted; assay type: functional, organism-based; set-up: dose 30 mg/kg; how it was run: as §2
Rattus norvegicus [22] = test: Compound was tested for anticonvulsant activity after Oral Administration into Rats by using MES screen test after 0.25h,dose 30 mg/kg; number of rats out of four which were protected; assay type: functional; how it was run: as §2
Rattus norvegicus [23] = test: Compound was tested for anticonvulsant activity after Oral Administration into Rats by using MES screen test after 2h,dose 30 mg/kg; number of rats out of four which were protected; assay type: functional; how it was run: as §2
Rattus norvegicus [24] = test: Compound was tested for anticonvulsant activity after Oral Administration into Rats by using MES screen test after 0.5h,dose 30 mg/kg; number of rats out of four which were protected; assay type: functional; how it was run: as §2
Rattus norvegicus [25] = test: Compound was tested for anticonvulsant activity after Oral Administration into Rats by using MES screen test after 1h,dose 30 mg/kg; number of rats out of four which were protected; assay type: functional; how it was run: as §2
Rattus norvegicus [26] = test: Compound was tested for anticonvulsant activity after Oral Administration into Rats by using MES screen test after 0.25h,dose 50 mg/kg; number of rats out of four which were protected; assay type: functional; how it was run: as §2
Rattus norvegicus [27] = test: Compound was tested for anticonvulsant activity after Oral Administration into Rats by using MES screen test after 0.5h,dose 50 mg/kg; number of rats out of four which were protected; assay type: functional; how it was run: as §2
Rattus norvegicus [28] = test: Compound was tested for anticonvulsant activity after Oral Administration into Rats by using MES screen test after 1 hr, dose 50 mg/kg; number of rats out of four which were protected; assay type: functional; how it was run: as §2
Mus musculus [29] = test: Anticonvulsant activity after intraperitoneal injection into mice by using MES screen test after 0.25 hr; assay type: functional
Mus musculus [30] = test: Compound was tested for anticonvulsant activity after intraperitoneal injection into mice by using scPTZ screen test after 0.25 hr; assay type: functional; conditions: ip
How it was run: (§4)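 Quantitative intraperitoneal mouse testing in the MES, scPTZ or rotorod neurotoxicity screens at the peak time given for each compound (0.25–2 h). ED50 or TD50 reported in mg/kg with 95% CI and slope (SE).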

[31] = Compound was tested for toxicity after intraperitoneal injection into mice by using neurotoxicity screen test after 1 hr; assay type: organism-based; conditions: mouse, in vivo, ip; how it was run: as §4
Rattus norvegicus [32] = test: Compound was tested for anticonvulsant activity after Oral Administration into Rats by using MES screen test after 4h,dose 30 mg/kg; number of rats out of four which were protected; assay type: functional; how it was run: as §2
Rattus norvegicus [33] = test: Compound was tested for anticonvulsant activity after Oral Administration into rat by using MES screen test after 4 hr; assay type: functional; how it was run: as §3
[34] = Protection index = TD50/ED50; assay type: ADME; conditions: read-out: PI
[35] = Protection index = TD50/ED50 (MES); conditions: mouse, in vivo; read-out: PI
Rattus norvegicus [36] = test: Compound was tested for anticonvulsant activity after Oral Administration into Rats by using MES screen test after 0.25h,dose 30 mg/kg; No activity was demonstarted; assay type: functional, organism-based; set-up: dose 30 mg/kg; how it was run: as §2
Rattus norvegicus [37] = test: Compound was tested for anticonvulsant activity after Oral Administration into Rats by using MES screen test after 2h,dose 30 mg/kg; No activity was demonstarted; assay type: functional, organism-based; set-up: dose 30 mg/kg; how it was run: as §2
Rattus norvegicus [38] = test: Compound was tested for anticonvulsant activity after Oral Administration into Rats by using MES screen test after 0.5h,dose 30 mg/kg; No activity was demonstarted; assay type: functional, organism-based; set-up: dose 30 mg/kg; how it was run: as §2
Rattus norvegicus [39] = test: Compound was tested for anticonvulsant activity after Oral Administration into Rats by using MES screen test after 1h,dose 30 mg/kg; No activity was demonstarted; assay type: functional, organism-based; set-up: dose 30 mg/kg; how it was run: as §2

Row | SMILES | logP [1] | Dose (Mus musculus [2]) | Dose (Mus musculus [3]) | Dose (Mus musculus [5]) | Dose (Mus musculus [6]) | Dose (Mus musculus [7]) | ED50 (Rattus norvegicus [12]) | Activity (Rattus norvegicus [16]) | Activity (Rattus norvegicus [17]) | Activity (Rattus norvegicus [21]) | Activity (Rattus norvegicus [22]) | Activity (Rattus norvegicus [23]) | Activity (Rattus norvegicus [24]) | Activity (Rattus norvegicus [25]) | other results
1 | CC(=O)N/N=C/c1ccc(Oc2ccc(F)cc2)cc1 | 1.96 | 30 mg/kg | 30 mg/kg | 100 mg/kg | 100 mg/kg | 100 mg/kg | 18.7 mg/kg |  |  |  |  |  |  |  | Dose (Mus musculus [4]): 100 mg/kg; Activity (Rattus norvegicus [8]): 1; Activity (Rattus norvegicus [9]): 1; Activity (Rattus norvegicus [10]): 4; Activity (Rattus norvegicus [11]): 2; TD50 at 2 h [13]: > 125 mg/kg; selectivity ratio [14]: > 6.7; Activity (Rattus norvegicus [15]): 2
2 | NC(=O)N/N=C/c1ccc(Oc2ccc(Oc3ccccc3)cc2)cc1 | 1.92 |  | 300 mg/kg |  |  |  |  | 1 | 1 |  |  |  |  |  | Activity (Rattus norvegicus [18]): No activity; Activity (Rattus norvegicus [19]): No activity; Activity (Rattus norvegicus [20]): No activity
3 | CC/C(=N/NC(N)=O)c1ccc(Oc2ccccc2)cc1 |  | 30 mg/kg | 100 mg/kg |  | 100 mg/kg | 100 mg/kg | 23.1 mg/kg |  |  | No activity | 1 | 3 | 4 | 3 | 
4 | NC(=O)N/N=C/c1ccc(Oc2ccc(Br)cc2)cc1 |  | 30 mg/kg | 30 mg/kg |  | 300 mg/kg | 30 mg/kg |  | 4 | 4 |  |  |  |  |  | Activity (Rattus norvegicus [26]): 1; Activity (Rattus norvegicus [27]): 4; Activity (Rattus norvegicus [28]): 4
5 | C/C(=N/NC(N)=O)c1ccc(Oc2ccccc2)cc1 |  | 30 mg/kg | 100 mg/kg |  | 100 mg/kg | 100 mg/kg |  |  |  |  | 4 | 4 | 4 | 4 | ED50 (Mus musculus [29]): 9.08 mg/kg; ED50 (Mus musculus [30]): 43.3 mg/kg; TD50 at 1 h [31]: 73.5 mg/kg; Activity (Rattus norvegicus [32]): 4; ED50 (Rattus norvegicus [33]): 9.73 mg/kg; selectivity ratio [34]: 1.7; selectivity ratio [35]: 8.09
6 | NNC(=O)N/N=C/c1ccc(Oc2ccc(F)cc2)cc1 | 2.06 | 300 mg/kg | 100 mg/kg | 300 mg/kg |  | 300 mg/kg |  |  |  | No activity |  |  |  |  | Activity (Rattus norvegicus [36]): No activity; Activity (Rattus norvegicus [37]): No activity; Activity (Rattus norvegicus [38]): No activity; Activity (Rattus norvegicus [39]): No activity
